# XBP1 UPR activ – activators of adaptive arm of unfolded protein response (XBP1); CHO-XBP1 luciferase reporter, IRE1-XBP1 UPR activation, luminescence; percent of tunicamycin response, DMSO as zero; activation, % at 20 µM; 0.33% of 330,000 active;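 active = versus positive control, 20 µM dose yields 30% or more activation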;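 note: 100% = tunicamycin at 10 µg/mL and 0% = DMSO only wells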
#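 Material: IRE1-XBP1 luciferase reporter CHO line / Quantity: one thousand reporter cells per well / Buffer or medium: F12 with 10% serum / Compound: 20 µM single concentration, DMSO 1% / Times: 6 h treatment, 37 °C / Detection: Steady-Glo luciferase glow luminescence, 10 min after reagent addition / Benchmarks: tunicamycin high, DMSO low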
# CHOP inhibitor – blocks CHOP induction under ER stress; CHO-K1 CHOP-promoter luciferase, tunicamycin-induced, 15-18 h; inhibition, % at 10 µM; 3.8% of 220,000 active;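 active = compounds that reduced the stress-induced luciferase reporter signal by more than about 70% of percent inhibition, limit read from the data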;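 note: 0% = tunicamycin plus vehicle and 100% = wells without tunicamycin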
# CHOP UPR activ – apoptotic UPR (CHOP) activation; CHO-CHOP luciferase reporter, luminescence; percent of tunicamycin response over DMSO baseline; activation, % at 10 µM; 0.34% of 330,000 active; AID 449763;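 active = at 10 µM dose, activation of 40% or more, normalized to positive control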;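 note: 100% = tunicamycin at 10 µg/mL and 0% = DMSO alone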
#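 Assay system: CHO cells with stable CHOP pathway luciferase reporter; Buffer or medium: F12 plus 10% serum; Times: 16-18 h cell attachment, then 6 h compound exposure, 37 °C; Signal: luciferase luminescence; Read-out basis: percent activation relative to tunicamycin control; Control set: tunicamycin high control, DMSO low control.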
# FXN GAA850 act – frataxin GAA850 promoter activation. HEK293 lucGAA850 FXN promoter luciferase reporter, 24 h; percent of 10 µM SAHA response. activation, % at 6 µM. 0.56% of 360,000 active. AID 540364;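 active = activation above the average of all compounds screened plus 3 SD, cutoff fixed separately per campaign, cut at about 7.5% in these data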;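 note: 0% = DMSO wells and 100% = 10 µM SAHA wells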
# CHOP inh conf – confirmation of CHOP induction inhibitors | shares compounds with CHOP inhibitor | CHO-CHOP promoter luciferase reporter, tunicamycin-induced, luminescence | inhibition, % at 10 µM | 45% of 2,100 active | AID 504437;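 active = mean of three repeat readings of reporter signal inhibition above a set limit, cut at about 70% in these data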;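 note: 0% = tunicamycin plus vehicle and 100% = wells lacking tunicamycin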
# Starred values were filed as active, the others as inactive; . = no result given; ! = not active in a repeat. This excerpt belongs to a sample that is enriched for hits.
SMILES,XBP1 UPR activ,CHOP inhibitor,CHOP UPR activ,FXN GAA850 act,CHOP inh conf
Cc1nonc1NC(=O)CSc1nc(C23CC4CC(CC(C4)C2)C3)nc2ccccc12,-1.3,100.1*,-0.2,3.5,-1.9
O=C(Nc1nnc(-c2ccccc2)s1)c1ccc(F)cc1,-1.2,102.9*,5.2,4.6,35.9
Cc1ccccc1N=Nc1ccc(O)c2ncccc12,.,105.6*,.,2.2,.
O=S1(=O)N=C(Nc2ccc(O)cc2)c2ccccc21,-2.1,-3.8,-0.3,1.1,.
COCc1cccc(-c2csc(C(NC(C)=O)c3cccc(OC)c3)n2)c1 (configuration not stated),.,.,.,2.5,.
Cc1nn(-c2ccc(F)cc2)c2nc(N)c(C#N)c(-c3ccc(O)c(O)c3)c12,6.4,.,4.3,5.5,.
CCCn1c(N/N=C(C)\C=C\c2ccccc2)nc2c1c(=O)[nH]c(=O)n2C,1.1,103.5*,0.5,.,-30.8
Cc1ccc(/C=N/NC(=O)CSCc2ccc(Cl)cc2)cc1,1.9,110.5*,-0.1,-0.8,88.9*
Cn1nc(C(C)(C)C)cc1NC(=O)C1(C)CCN1C(=O)Cc1ccc(-c2ccccc2)cc1 (configuration not stated),.,.,.,-1.3,.
CCc1nc2c(cnn2-c2ccc(Cl)cc2)c(=O)n1-c1ccc(OC)cc1,5.2,100.8*,1.4,0.7,87.6*
CC1(C(=O)NCC(F)(F)F)CCN1C(=O)Cc1ccc(-c2ccccc2)cc1 (configuration not stated),.,.,.,3.7,.
N#Cc1c(-c2ccc(Cl)cc2)c(-c2ccc(Cl)cc2)nn(CCOC(=O)CCC(=O)O)c1=O,.,.,.,-2.5,.
COc1ccccc1-n1cc([C@@H]2C[C@H]3CN(c4ccccc4)C(=O)[C@]34CCCN24)cn1,-2.0,102.0*,-3.7,-13.4,103.7*
COc1ccccc1NC(=O)N(C)C[C@@H]1OCc2cn(nn2)CCCC(=O)N([C@H](C)CO)C[C@H]1C,.,.,.,-0.9,.
COCCNC(=S)N(C)[C@H]1C[C@H]2c3cc(N4CCN(C)CC4)ccc3CCN2C(=O)[C@H]1[C@H](C)O,.,.,.,0.4,.
CCC(=O)N1CCC1(C)C(=O)Nc1ccc(OC)c(OC)c1 (configuration not stated),.,.,.,1.1,.
CC(OC(=O)c1oc2ccccc2c1CSC1CCCCC1)C(=O)NC(N)=O (configuration not stated),1.8,101.2*,5.1,1.6,36.3
CC(C)(C)NC(=O)COC(=O)c1ccccc1OCC(=O)Nc1ccc(Br)cc1,4.7,68.9,2.7,4.5,.
COc1ccc2oc(=O)c(C(=O)Nc3ccccc3O)cc2c1,1.5,101.0*,0.6,4.4,21.4
COc1cccc(NC(=O)Nc2cc(C(=O)O)ccc2C)c1,0.5,10.9,-0.5,-0.3,.
CCCCS(=O)CC(COC)OC(=O)c1ccccc1 (configuration not stated),3.1,17.0,-0.2,0.5,.
CCOC(=O)c1ccc(N/C=C\C(=O)c2cccc(OC)c2)cc1,2.5,-45.6,2.8,4.5,.
CC(=O)N1CCc2cc(NC(=O)C3(C)CCN3CCc3ccccc3)ccc21 (configuration not stated),.,.,.,-3.1,.
COc1ccc(C2=C(CN(C)C)C(c3ccccc3)c3ccccc3O2)cc1 (configuration not stated),-0.9,104.0*!,1.0,-2.0,43.3
COC(=O)c1ccc2c(=O)n(NC(=O)C(c3ccccc3)c3ccccc3)c(=S)[nH]c2c1,0.3,101.5*,1.8,-2.6,31.0
SMILES,XBP1 UPR activ,CHOP inhibitor,CHOP UPR activ,FXN GAA850 act,CHOP inh conf
CCOc1cc(/C=N/NC(=O)Cc2ccc(C(F)(F)F)cc2[N+](=O)[O-])c(Br)cc1OC,4.7,101.3*,-1.4,-0.5,99.6*
CC1CCCN(S(=O)(=O)c2ccc(C(=O)Nc3nnc(-c4ccccc4Cl)o3)cc2)C1 (configuration not stated),4.8,98.4*,3.1,0.8,34.5
O=C(CC(=O)c1ccccc1O)c1cccc(F)c1,3.0,.,31.0,3.4,55.6
COc1ccccc1-c1cnc(C(O)c2ccc(Cl)cc2)[nH]1 (configuration not stated),.,.,.,-0.6,.
CCCc1nc(SCC(=O)Nc2ccccc2)c2c(=O)n(C)c(=O)n(C)c2n1,-1.6,98.5*,-2.5,-0.6,23.2
Cc1ccc(C(=O)CC(=O)c2cc(Cl)ccc2O)cc1,3.9,102.5*,24.4,2.1,71.6*
CC(C)Nc1nc(Nc2ccc(Cl)cc2F)c2sccc2n1,.,.,.,1.3,.
Cc1ccc(O)c(-c2cc(C(=O)Nc3ccc(S(=O)(=O)N4CC(C)OC(C)C4)cc3)[nH]n2)c1 (configuration not stated),3.0,98.5*,0.3,0.3,33.0
Cc1cccc(C(=O)NC(=S)NNC(=O)c2ccc(Cl)cc2)c1,.,106.6*,.,-1.1,52.7
COC(=O)CCS(=O)(=O)c1nc(-c2ccccc2)cc(C(F)(F)F)n1,-7.1,106.4*,3.8,7.0,31.8
NC(=O)CC(NC(=O)Cc1cccc2ccccc12)c1ccc(NCc2ccccc2)c([N+](=O)[O-])c1 (configuration not stated),0.4,101.0*,1.4,-0.3,91.4*
OCCNc1ncnc2c1ncn2[C@H]1CN(C2CCCC2)C[C@@H](CO)O1,.,.,.,0.4,.
CCSc1nnc(NC(=O)NC(C)(C(F)(F)F)C(F)(F)F)s1,-0.9,9.5,1.0,1.2,.
COc1ccc(OC)c(S(=O)(=O)NC(=O)C2(C)CCN2C(=O)Cc2ccccc2)c1 (configuration not stated),.,.,.,-0.8,.
CC1(C(=O)NS(=O)(=O)c2cccc(C#N)c2)CCN1C(=O)C1(c2ccccc2)CC1 (configuration not stated),.,.,.,-1.4,.
O[C@H]1C[C@H](c2ccc(Cl)cc2)N(CC2CCCCC2)C[C@@H]1n1cc(C2CC2)nn1,.,.,.,2.2,.
c1ccc(CN2CCC(Nc3nc(-c4ccccc4)nc4ccccc34)CC2)cc1,-2.4,102.3*,0.6,0.9,38.2
CNc1cc(-c2cnn(CC(C)C)c2)ncn1,.,.,.,2.9,.
NC(=O)CC(NC(=O)Cc1cccc2ccccc12)c1ccc(NCc2ccc(F)cc2)c([N+](=O)[O-])c1 (configuration not stated),-3.0,105.3*,-3.4,0.5,108.2*
C/C(=N/NC(=O)CNc1ccc(C)cc1)c1ccc(Br)s1,-1.7,64.9,-1.3,1.7,.
Cc1ccc(NC(=O)c2cc(NC(=O)c3ccco3)ccc2N2CCCCC2)cc1,2.9,99.8*,-0.5,-0.5,87.5*
c1ccc(-c2noc(-c3ccncc3)n2)nc1,-6.0,-1.2,-1.7,4.2,.
CC1=C2C3OC(=O)C(C)C3CCC2(C)C=C(Br)C1=O (configuration not stated),.,.,.,-0.7,.
Cc1cccc(C(=O)N(c2ccccn2)C(C)c2ccco2)c1 (configuration not stated),0.7,-4.4,1.3,2.2,.
